As usually defined, the GI50 is the concentration that inhibits growth by half. Higher therefore signals lower sensitivity of the cells.

These results are taken from ChEMBL document CHEMBL1158554, “3,5-Diaryl-1H-pyrazole as a molecular scaffold for the synthesis of apoptosis-inducing agents” (2010).

Experiment [1] has as its system OVCAR. As to the kind of experiment: Growth inhibition of human OVCAR cells after 48 hrs by MTT assay. In kind it is functional. An outline of the steps:
(§1)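 Cells seeded 3000/well (OVCA, SW620, H460) or 5000/well (AGS), grown 24 h, then exposed to serial dilutions (DMSO stock) for 48 h at 37 °C, 5% CO2. MTT (2 mg/ml in PBS) added for 2 h; formazan dissolved in DMSO and read at 570 nm. Inhibition = (1 − At/Ac)×100 vs vehicle; GI50 interpolated from dose–response curves; four to six separate experiments, mean ± SEM.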
(In general: Tetrazolium dyes change colour on reduction, which living cells bring about.)

Experiment [2] concerns AGS. The experiment is described as follows: Growth inhibition of human AGS cells after 48 hrs by MTT assay. In kind it is functional. An outline of the steps: as §1
In experiment [3] the test system is SW-620. As to the kind of experiment: Growth inhibition of human SW620 cells at 40 uM after 48 hrs by MTT assay. In kind it is functional, cell-based. An outline of the steps: (§2)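 MTT growth inhibition at the top tested concentration of 40 uM, 48 h exposure, cells seeded as for GI50 (3000/well OVCA, SW620, H460; 5000/well AGS).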
Experiment [4] relates to NCI-H460. As to the kind of experiment: Growth inhibition of human H460 cells at 40 uM after 48 hrs by MTT assay. In kind it is functional, cell-based. An outline of the steps:
as §2

Experiment [5] relates to OVCAR. As to the kind of experiment: Cell cycle arrest in human OVCAR cells assessed as accumulation at sub-G1 phase at 1.2 uM after 24 hrs by propidium iodide staining-based FACS analysis. In kind it is functional. An outline of the steps: (§3)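 OVCA cells given 0.5% DMSO or compound for 24 h, harvested, PBS-rinsed, fixed in 80% ethanol and held at −20 °C until analysis. Propidium iodide DNA staining and flow cytometry; apoptotic nuclei scored as the subdiploid (sub-G1) peak, given as percent of the whole population. Untreated cells served as blank.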
Background: A flow cytometer gives signals particle by particle.

Experiment [6] has as its system OVCAR. The experiment is described as follows: Cell cycle arrest in human OVCAR cells assessed as accumulation at sub-G1 phase at 2.5 uM after 24 hrs by propidium iodide staining-based FACS analysis. In kind it is functional. An outline of the steps:
as §3

Experiment [7] has as its system OVCAR. As to the kind of experiment: Cell cycle arrest in human OVCAR cells assessed as accumulation at sub-G1 phase at 5 uM after 24 hrs by propidium iodide staining-based FACS analysis. In kind it is functional. An outline of the steps: as §3
Experiment [8] has as its system OVCAR. The experiment is described as follows: Induction of apoptosis in human OVCAR cells assessed as PARP cleavage at 1.2 to 5 uM after 16 hrs by Western blot analysis. In kind it is functional, cell-based. An outline of the steps: (§4)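 OVCA cells treated 16 h (vehicle 1% DMSO), washed in PBS, lysed; 50 ug protein run on 15% SDS-PAGE, transferred to nitrocellulose, blocked overnight at 4 °C in TBST/5% milk. Probed with anti-PARP (1:500), anti-cleaved caspase-3, anti-cleaved caspase-9, anti-phospho-Akt, anti-Akt, anti-beta-actin (1:1000), then secondary IgG 1:10,000 for 1 h at room temperature; ECL detection. Total Akt used as reference for phospho-Akt.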
Background: In western blotting, separated proteins are transferred to a membrane and probed.

Experiment [9] has as its system OVCAR. As to the kind of experiment: Induction of apoptosis in human OVCAR cells assessed as increase in cleaved caspase-3 level at 1.2 to 5 uM after 16 hrs by Western blot analysis. In kind it is functional, cell-based. An outline of the steps:
as §4

The subject of experiment [10] is OVCAR. The experiment is described as follows: Induction of apoptosis in human OVCAR cells assessed as increase in cleaved caspase-9 level at 1.2 to 5 uM after 16 hrs by Western blot analysis. In kind it is functional, cell-based. An outline of the steps: as §4
For experiment [11], the target named is RAC-alpha serine/threonine-protein kinase (Homo sapiens) (UniProt P31749). As to the kind of experiment: Inhibition of Akt phosphorylation in human OVCAR cells at 1.2 to 5 uM after 16 hrs by Western blot analysis. In kind it is cell-based. An outline of the steps: as §4

SMILES strings stand for the structures. Activity calls are given as the source filed them. The rule behind the calls is not given here.

RAC-alpha serine/threonine-protein kinase (Homo sapiens), sequence (P31749 whole entry): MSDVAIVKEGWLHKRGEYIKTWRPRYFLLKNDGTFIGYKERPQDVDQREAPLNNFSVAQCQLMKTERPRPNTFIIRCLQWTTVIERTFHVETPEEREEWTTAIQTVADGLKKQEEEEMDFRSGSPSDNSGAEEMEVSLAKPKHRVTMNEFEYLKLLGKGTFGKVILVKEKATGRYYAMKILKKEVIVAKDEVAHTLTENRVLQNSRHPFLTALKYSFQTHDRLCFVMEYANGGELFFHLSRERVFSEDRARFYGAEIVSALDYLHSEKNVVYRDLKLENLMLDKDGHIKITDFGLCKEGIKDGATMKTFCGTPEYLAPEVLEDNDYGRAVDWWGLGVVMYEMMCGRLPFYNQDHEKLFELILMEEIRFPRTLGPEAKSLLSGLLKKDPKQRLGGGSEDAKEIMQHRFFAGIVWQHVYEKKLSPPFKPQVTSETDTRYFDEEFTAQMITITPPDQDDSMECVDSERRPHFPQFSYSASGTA

On to `FC(F)(F)c1ccc(-c2cc(-c3ccccc3-c3ccccc3)n[nH]2)cc1`, for which the GI50 was found to be 2.75 µM in experiment [1] and 6.9 µM in experiment [2]. The “growth inhibition (GI)” value in [3] and in experiment [4] was “inactive” each time. In addition, the Activity in experiment [5] was found to be 11.43%; in [6], 15.75%; in experiment [7] it was 23.51%. In addition, the result in experiment [8], in experiment [9] and in experiment [10] was Active. In addition, the inhibition entry in [11] was “Active”.
